Measured values: ChEMBL document CHEMBL1148398, “Design, synthesis, and biological evaluation of thio-containing compounds with serum HDL-cholesterol-elevating properties” (2004)

Key:
Assay type in all cases: functional
[1] = test system: Rattus norvegicus; assay: Percent change in total plasma cholesterol in hypercholesterolemic rats dosed at 100 mg/kg/day for 8 days
[2] = test system: Rattus norvegicus; assay: Percent change in high-density lipoprotein cholesterol in hypercholesterolemic rats dosed at 100 mg/kg/day for 8 days
[3] = test system: Rattus norvegicus; assay: Percent change in triglycerides in hypercholesterolemic rats at a dose of 100 mg/kg/day for 8 days
[4] = test system: Rattus norvegicus; assay: Percent change in total plasma cholesterol following oral administration of compound in normal chow-fed rats at 100 mg/kg/day for 4 days
Summary of the method: (§1)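 Chow-fed male Sprague–Dawley CD rats, 60–80 g, gavaged 100 mg/kg/day for 4 days in 1.3% Tween 80/0.25% CMC. Fasted overnight, bled 24 h after the last dose. Total cholesterol and glycerol-blanked triglycerides read enzymatically; lipoproteins by FPLC with cholesterol per fraction. % change versus control; six per group, p < 0.05.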

[5] = test system: Rattus norvegicus; assay: Percent change in high-density lipoprotein cholesterol following oral administration of compound in normal chow-fed rats at 100 mg/kg/day for 4 days; summary of the method: as §1
[6] = test system: Rattus norvegicus; assay: Percent change in low-density lipoprotein cholesterol following oral administration of compound in normal chow-fed rats at 100 mg/kg/day for 4 days; summary of the method: as §1
[7] = test system: Rattus norvegicus; assay: Percent change in very low-density lipoprotein cholesterol following oral administration of compound in normal chow-fed rats at 100 mg/kg/day for 4 days; summary of the method: as §1
[8] = test system: Rattus norvegicus; assay: Percent change in triglycerides following oral administration of compound in normal chow-fed rats at 100 mg/kg/day for 4 days; summary of the method: as §1

Structure (SMILES) | Change [1] [%] | Change [2] [%] | Change [3] [%] | Change [4] [%] | Change [5] [%] | Change [6] [%] | Change [7] [%] | Change [8] [%]
CN1CC(=O)N(c2ccccc2)C1=S | 25 | 66 | 10 |  |  |  |  | 
CCN1CC(=O)N(c2ccc3ccccc3c2)C1=S | -18.1 | 65 | -33 |  |  |  |  | 
CCCCN1CC(=O)N(c2c(C)cccc2Cl)C1=S | 30 | 53 | -38 |  |  |  |  | 
CCN1CC(=O)N(c2cc(Cl)ccc2OC)C1=S | 24 | 39 | 51 |  |  |  |  | 
CCN1CC(=O)N(c2ccc(N(C)C)cc2)C1=S | 123 | 49 | -41 |  |  |  |  | 
O=C1CN(Cc2ccccc2)C(=S)N1c1c(Cl)cccc1Cl | 25.3 | -2.2 | -54 |  |  |  |  | 
CCN1CC(=O)N(c2cc(F)ccc2C)C1=S | 35 | 112 | -36 | 95.2 | 102.4 | 14 | 131.6 | -6.3
COC(=O)CCN1CC(=O)N(c2ccc(Cl)cc2C)C1=S | 14 | 27 | -32 |  |  |  |  | 
CN1CC(=O)N(c2c(Cl)cccc2Cl)C1=S | 4.6 | 92 | -43 | 83.9 | 109.3 | 39.6 | -3.3 | -33.3
CC(C)c1ccccc1N1C(=O)CON(C)C1=S | 0 | 95 | -16 | 92.4 | 98.2 | 32.1 | -8.3 | -52.7
CCN1CC(=O)N(c2ccc(F)cc2)C1=S | 78 | 59 | -18 |  |  |  |  | 
CCN1C(=S)N(c2cc(Cl)ccc2C)C(=O)C1c1ccccc1 (centres undefined) | 60 | 187 | 76 |  |  |  |  | 
CN1CC(=O)N(CCN2CCCCC2)C1=S | -3.3 | -40 | 33 |  |  |  |  | 
CCN1C(=S)N(c2c(C)cccc2C)C(=O)C1(C)C | 13 | -2 | 17 |  |  |  |  | 
CCc1cccc(C)c1N1C(=O)CCN(CC)C1=S | 52 | 60 | 2 |  |  |  |  | 
CCN1CCCC(=O)N(c2ccc(Cl)cc2C)C1=S | 58.8 | 15 | -15 |  |  |  |  | 
CCN1CC(=O)N(CCc2ccccc2)C1=S | -14 | 30 | 6 |  |  |  |  | 
CCN1CC(=O)N(c2ccccc2C)C1=S | 76.5 | 164 | 38 | 52.1 | 54.3 | 18.7 | 0 | -25
CCN1CC(=O)N(c2c(Cl)cccc2Cl)C1=S | 53.4 | 142 | -37 | 57 | 60.2 | 6.8 | 0 | -35.8
CN1OCC(=O)N(C(c2ccccc2)c2ccccc2)C1=S | 22 | 60 | 9 | 17.6 | 33.7 | 43.8 | -29.3 | -44.1
CCN1C(=O)C(=O)N(c2ccc(F)cc2)C1=S | 44 | 23 | -48 |  |  |  |  | 
Cc1ccc(Cl)cc1N1C(=O)CN(C)C1=O | 37 | -8 | -7 |  |  |  |  | 
CN1CC(=O)N(c2ccc3c(c2)CCC3)C1=S | -3 | 112 | -26 | 26 | 46 | -40.3 | 26.3 | -0.9
CN1CC(=O)N(CCc2ccc(Cl)cc2)C1=S | -10.2 | -15.5 | 24 |  |  |  |  | 
CCN1C(=S)N(CC(C)C)C(=O)C1c1ccccc1 (centres undefined) | 7 | 156 | 92 | -8.4 | -3.1 | -9.3 | 33.3 | -1.6
Cc1ccc(CCN2C(=O)CN(C)C2=S)cc1 | -11 | -26.6 | 27 |  |  |  |  | 
CN1OCC(=O)N(c2ccc(Oc3ccccc3)cc2)C1=S | -25 | 102 | -43 | -13 | 0 | -20.5 | -9.1 | -20.5
CCN1CC(=O)N(CCc2ccc(F)cc2)C1=S | -8.8 | 49 | -17 |  |  |  |  | 

Structure (SMILES) | Change [1] [%] | Change [2] [%] | Change [3] [%] | Change [4] [%] | Change [5] [%] | Change [6] [%] | Change [7] [%] | Change [8] [%]
CCN1CCC(=O)N(c2c(Cl)cccc2Cl)C1=S | 42 | 16 | -6 |  |  |  |  | 
Cc1ccc(Cl)cc1N1C(=O)C(C)N(C)C1=S (centres undefined) | -8 | 220 | -58 | 276.5 | 67.9 | 800 | 134.7 | 207.2
CN1CC(=O)N(c2cccnc2)C1=S | -11.4 | 29 | 150 |  |  |  |  | 
CCN1CCC(=O)N(c2c(C)cccc2Cl)C1=S | 23 | 199 | -16 | 45.4 | 45.5 | -1.1 | -5.3 | -35.7
CCN1CC(=O)N(C2CCCCC2)C1=S | -7.4 | 5.4 | 28 |  |  |  |  | 
CCN1CC(=O)N(c2cc(C)ccc2C)C1=S | 49 | 124 | -6 | 26.4 | 31.9 | -8.3 | 31.3 | -2.5
CN1CC(=O)N(CCCCc2ccccc2)C1=S | -4.3 | -21 | 41 |  |  |  |  | 
CCN1CCC(=O)N(c2ccccc2C(C)C)C1=S | 44 | 108 | -31 | 59.2 | 67.8 | 9.8 | 35.2 | -12.4
CCN1C(=S)N(c2c(Cl)cccc2Cl)C(=O)C1c1ccccc1 (centres undefined) | 18 | 39 | 25 |  |  |  |  | 
CCc1cccc(C(C)C)c1N1C(=O)CN(CC)C1=S | -62 | 54 | 5 | 30.9 | 48.7 | -22.3 | -50 | -12.2
CCN1CCC(=O)N(c2ccc(C)cc2C)C1=S | 27 | -3 | 2 |  |  |  |  | 
CCN1C(=S)N(c2ccc(F)cc2)C(=O)C1c1ccccc1 (centres undefined) | 31 | 67 | 35 |  |  |  |  | 
CCN1C(=S)N(c2cc(Cl)ccc2C)C(=O)C1(C)C | 0 | -9 | 15 |  |  |  |  | 
CCN1CC(=O)N(c2cc(Cl)ccc2C)C(=S)C1 | 28 | 10 | -27 |  |  |  |  | 
CCN1C(=S)N(c2c(C)cccc2Cl)C(=O)C1(C)C | 16 | -5 | -22 |  |  |  |  | 
Cc1ccc(Cl)cc1N1C(=O)C(=O)N(C)C1=S | 44 | 196 | -26 |  |  |  |  | 
CCc1cccc(C(C)C)c1N1C(=O)CCN(CC)C1=S | 2 | 34 | -11 |  |  |  |  | 
CCN1CCC(=O)N(c2cc(Cl)ccc2C)C1=S | 53 | 76 | 44 |  |  |  |  | 
CCN1CCCC(=O)N(c2cc(Cl)ccc2C)C1=S | 7 | 50 | 14 |  |  |  |  | 
Cc1cccc(Cl)c1N1C(=O)CN(c2ccccc2)C1=S | 2.2 | 39 | 16 |  |  |  |  | 
CN1CC(=O)N(Cc2ccccc2Cl)C1=S | 14 | 23 | 11 |  |  |  |  | 
CCN1C(=S)N(c2c(Cl)cccc2Cl)C(=O)C1(C)C | -16 | -18 | -19 |  |  |  |  | 
CCN1CC(=O)N(c2ccccc2SC)C1=S | 13 | 60 | -8 |  |  |  |  | 
CCN1C(=O)C(=O)N(c2cc(Cl)ccc2C)C1=S | 32 | 242 | -22 | 123.4 | 87.6 | 71.9 | 67.3 | 
CCN1CC(=O)N(c2cc(Cl)ccc2C)/C1=N/C#N | 15 | 17 | -25 |  |  |  |  | 
CN1CC(=O)N(C(c2ccccc2)c2ccccc2)C1=S | 3.4 | 57 | 92 |  |  |  |  | 
CCN1CC(=O)N(c2cc(C)c(C)cc2C)C1=S | 39 | 112 | -11 |  |  |  |  | 
